Our source for the IC50 values is ChEMBL document CHEMBL1156677, “Oxoisoaporphine alkaloid derivatives: synthesis, DNA binding affinity and cytotoxicity” (Eur J Med Chem, 2008).

Structures are written as SMILES. pIC50: −log10 of the molar value.

What all share (assay type): functional, cell-based
Test [1] has as its system HepG2. Nature of the test: Cytotoxicity against human HepG2 cells after 48 hrs by MTT assay. The conditions noted are these: HepG2, 48 h. A digest of the protocol: (§1)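 Cells in exponential growth were trypsinised, centrifuged at 180 × g for 3 min, resuspended at 5 × 10^4 cells/ml and seeded. After 48 h drug exposure, MTT (1 mg/mL) added for 4 h. Formazan dissolved in DMSO, OD read at 570 nm. Each dose run in triplicate. IC50 derived from mean OD and reported as the mean of three independent assays.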
For orientation: Formazan colour is commonly taken as a measure of viable cells.

Test [2] relates to NCI-H460. Nature of the test: Cytotoxicity against human NCI-H460 cells after 48 hrs by MTT assay. The settings on record: NCI-H460, 48 h. A digest of the protocol: as §1
Test [3] concerns MCF7. Put plainly: Cytotoxicity against human MCF7 cells after 48 hrs by MTT assay. The conditions noted are these: MCF7, 48 h. A digest of the protocol:
as §1

What is called pIC50 is the IC50 on a negative log10 scale, so that one unit is a factor of ten. Read a low pIC50 as a large IC50. On to `CCN(CC)CCC(=O)Nc1ccc2c(c1)C(=O)c1cccc3ccnc-2c13`, for which the figures for the pIC50 in test [1], in test [2] and in test [3] were 4.92, 5.30 and 4.90, respectively.

Regarding `CN(C)CC(=O)Nc1ccc2c(c1)C(=O)c1cccc3ccnc-2c13`, the values for the pIC50 in test [1], in test [2] and in test [3] were 5.01, 5.04 and 4.76, respectively.

As to `O=C(CCN1CCCCC1)Nc1ccc2c(c1)C(=O)c1cccc3ccnc-2c13`, the negative logarithm of the IC50 (pIC50) in test [1] was 5.20; in test [2], 5.37; in test [3], 5.29.

Take `CN(C)CCNCCC(=O)Nc1ccc2c(c1)C(=O)c1cccc3ccnc-2c13`: the figures for the pIC50 in test [1], in test [2] and in test [3] were 4.68, 4.52 and 4.55, respectively.

As to `O=C(CCNCCO)Nc1ccc2c(c1)C(=O)c1cccc3ccnc-2c13`, the negative-log IC50 (pIC50) in test [1] was 5.41; in test [2] it was 5.63; in test [3], 5.37.

In the case of `O=C(CN1CCCC1)Nc1ccc2c(c1)C(=O)c1cccc3ccnc-2c13`, the negative-log IC50 (pIC50) is 5.09 in test [1], 5.68 in test [2] and 4.93 in test [3].

On to `CN(C)CCCC(=O)Nc1ccc2c(c1)C(=O)c1cccc3ccnc-2c13`, for which the figures for the pIC50 in test [1], in test [2] and in test [3] were 4.53, 4.71 and 4.94, respectively.

On to `O=C1c2ccccc2-c2nccc3cccc1c23`, for which the negative logarithm of the IC50 (pIC50) in test [1] and in test [3] was < 4.00 throughout.

As to `CN(C)CCC(=O)Nc1ccc2c(c1)C(=O)c1cccc3ccnc-2c13`, the figures for the pIC50 in test [1], in test [2] and in test [3] were 5.11, 5.17 and 5.04, respectively.

As for `O=C(CCN1CCCC1)Nc1ccc2c(c1)C(=O)c1cccc3ccnc-2c13`, the negative logarithm of the IC50 (pIC50) was 5.09 in test [1], 4.78 in test [2] and 5.10 in test [3].

For `O=C(CCCN1CCCC1)Nc1ccc2c(c1)C(=O)c1cccc3ccnc-2c13`, the values for the pIC50 in test [1], in test [2] and in test [3] were 4.89, 5.04 and 4.56, respectively.

Take `Nc1ccc2c(c1)C(=O)c1cccc3ccnc-2c13`: the negative logarithm of the IC50 (pIC50) is 4.71 in test [1], 4.45 in test [2] and 4.69 in test [3].
